Assays:
Format in all cases: functional
[1] = Growth inhibition of human MOLT4 cells assessed as cell growth at 10 uM incubated for 48 hrs by sulforhodamine B assay; settings: MOLT-4, 48 h, read-out: Activity
[2] = Growth inhibition of human RXF393 cells assessed as cell growth at 10^-4 M incubated for 48 hrs by sulforhodamine B assay; settings: RXF 393, 48 h, read-out: Activity
[3] = Growth inhibition of human SF268 cells assessed as cell growth at 10 uM incubated for 48 hrs by sulforhodamine B assay; settings: SF-268, 48 h, read-out: Activity
[4] = Growth inhibition of human LOXIMVI cells assessed as cell growth at 10 uM incubated for 48 hrs by sulforhodamine B assay; settings: LOX IMVI, read-out: Activity
[5] = Growth inhibition of human leukemia cells incubated for 48 hrs by sulforhodamine B assay; settings: Leukemia cell; for CC50: read-out: LC50 (the source's name)
NCI/ADR-RES = assay: Growth inhibition of human NCI/ADR-RES cells incubated for 48 hrs by sulforhodamine B assay
Procedure, shortened: (§1)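 Cells were plated at 5,000–40,000 per well according to doubling time and preincubated 24 h at 37 °C in 5% CO2; time-zero plates were then TCA-fixed. Five concentrations (10-fold or ½-log dilutions, DMSO stock) were incubated 48 h. Cells were TCA-fixed, stained with 0.4% SRB and read at 515 nm. GI50 was taken where [(Ti−Tz)/(C−Tz)]×100 = 50.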

[6] = Growth inhibition of human Caki1 cells assessed as cell growth at 10^-7 M incubated for 48 hrs by sulforhodamine B assay; settings: CAKI-1, 48 h, read-out: Activity
Procedure, shortened: (§2)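 Cells seeded at 5,000–40,000/well according to doubling time and preincubated 24 h at 37 °C, 5% CO2. Time-zero plates were TCA-fixed. DMSO concentrate was diluted in medium with 50 µg/ml gentamicin to give five concentrations (10-fold or ½ log steps), then exposed 48 h. Cells were TCA-fixed, stained with 0.4% SRB and read at 515 nm. Percent growth was taken against time-zero and control; GI50, TGI and LC50 derived.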

MDA-MB-231 [7] = assay: Growth inhibition of human MDA-MB-231 cells assessed as cell growth at 10^-6 M incubated for 48 hrs by sulforhodamine B assay; settings: MDA-MB-231, 48 h, read-out: Activity
[8] = Growth inhibition of human Hs 578T cells assessed as cell growth at 10^-6 M incubated for 48 hrs by sulforhodamine B assay; settings: read-out: Activity
[9] = Growth inhibition of human Hs 578T cells assessed as cell growth at 10^-8 M incubated for 48 hrs by sulforhodamine B assay; settings: read-out: Activity
NCI-H226 = assay: Growth inhibition of human NCI-H226 cells assessed as cell growth at 10^-5 M incubated for 48 hrs by sulforhodamine B assay; settings: NCI-H226, 48 h, read-out: Activity
[10] = Growth inhibition of human HL-60(TB) cells assessed as cell growth at 10^-6 M incubated for 48 hrs by sulforhodamine B assay; settings: HL-60, 48 h, read-out: Activity
Procedure, shortened: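 Cells plated at 5,000–40,000/well according to doubling time and preincubated 24 h at 37 °C, 5% CO₂, with time-zero plates TCA-fixed. Drugs were kept as DMSO concentrates at 400× the top concentration and diluted in medium with 50 µg/ml gentamicin. Five 10-fold or ½-log dilutions were run for 48 h, followed by SRB staining and A515. Percent growth = (Ti−Tz)/(C−Tz)×100, or (Ti−Tz)/Tz×100 when Ti<Tz.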

[11] = Growth inhibition of human SNB19 cells assessed as cell growth at 10^-7 M incubated for 48 hrs by sulforhodamine B assay; settings: SNB-19, 48 h, read-out: Activity
[12] = Growth inhibition of human RXF393 cells assessed as cell growth at 10^-7 M incubated for 48 hrs by sulforhodamine B assay; settings: RXF 393, 48 h, read-out: Activity
[13] = Growth inhibition of human HCT116 cells assessed as cell growth at 10^-5 M incubated for 48 hrs by sulforhodamine B assay; settings: HCT-116, 48 h, read-out: Activity; procedure, shortened: as §2
[14] = Growth inhibition of human BT549 cells incubated for 48 hrs by sulforhodamine B assay; settings: BT-549, 48 h
Procedure, shortened: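 Five-dose assay: five concentrations from 10-fold or ½-log serial dilutions. Cells are plated at 5,000–40,000 per well according to doubling time, grown 24 h, then exposed 48 h at 37 °C, 5% CO₂. Fixed with cold 50% TCA (final addition) for 60 min at 4 °C and stained with 0.4% SRB in 1% acetic acid. Bound dye is solubilized in 10 mM Tris base and read at 515 nm. GI₅₀ is where [(Ti−Tz)/(C−Tz)]×100 = 50, with a time-zero plate as Tz.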

MDA-MB-231 [15] = assay: Growth inhibition of human MDA-MB-231 cells incubated for 48 hrs by sulforhodamine B assay; settings: MDA-MB-231, 48 h; procedure, shortened: as §1
[16] = Growth inhibition of human UO31 cells assessed as cell growth at 10^-7 M incubated for 48 hrs by sulforhodamine B assay; settings: UO-31, 48 h, read-out: Activity
[17] = Growth inhibition of human SKOV3 cells incubated for 48 hrs by sulforhodamine B assay; settings: SK-OV-3, 48 h; procedure, shortened: as §1
NCI-H460 = assay: Growth inhibition of human NCI-H460 cells assessed as cell growth at 10^-5 M incubated for 48 hrs by sulforhodamine B assay; settings: NCI-H460, 48 h, read-out: Activity
[18] = Growth inhibition of human SNB19 cells assessed as cell growth at 10^-6 M incubated for 48 hrs by sulforhodamine B assay; settings: SNB-19, 48 h, read-out: Activity
[19] = Growth inhibition of human HCC2998 cells assessed as cell growth at 10^-5 M incubated for 48 hrs by sulforhodamine B assay; settings: HCC 2998, 48 h, read-out: Activity; procedure, shortened: as §2
MDA-MB-468 = assay: Growth inhibition of human MDA-MB-468 cells incubated for 48 hrs by sulforhodamine B assay; settings: MDA-MB-468, 48 h; procedure, shortened: as §1
K562 = assay: Growth inhibition of human K562 cells assessed as cell growth at 10^-4 M incubated for 48 hrs by sulforhodamine B assay; settings: K562, 48 h, read-out: Activity
[20] = read-out: LC50 (the source's name)
[21] = read-out: pLC50 (the source's name) (converted)

SMILES: Fc1ccc(-c2nc(Nc3ccc(-c4nc5ccccc5[nH]4)cc3)nc(N3CCOCC3)n2)cc1
- growth at 10 µM [1]: 1.78%
- growth at 100 µM [2]: -35%
- growth at 10 µM [3]: 34.1%
- growth at 10 µM [4]: -75.6%
- GI50 [5]: 2.02 µM
- TGI [5]: 6.11 µM
- CC50 [5]: > 100 µM
- GI50 (NCI/ADR-RES; read-out: GI50): 3.18 µM
- CC50 (NCI/ADR-RES; [20]): > 100 µM
- TGI (NCI/ADR-RES; read-out: TGI): 26.7 µM
- GI50 (NCI/ADR-RES; read-out: pGI50 (converted)): 3.16 µM
- CC50 (NCI/ADR-RES; [21]): > 100 µM
- TGI (NCI/ADR-RES; read-out: pTGI (converted)): 26.9 µM
- growth at 0.1 µM [6]: 97%
- growth at 1 µM (MDA-MB-231 [7]): 73%
- growth at 1 µM [8]: 71%
- growth at 0.01 µM [9]: 95%
- growth at 10 µM (NCI-H226): -8%
- growth at 1 µM [10]: 81%
- growth at 0.1 µM [11]: 97%
- growth at 0.1 µM [12]: 100%
- growth at 10 µM [13]: -84%
- GI50 ([14]; read-out: GI50): 1.74 µM
- TGI ([14]; read-out: TGI): 4.07 µM
- GI50 ([14]; read-out: pGI50 (converted)): 1.74 µM
- TGI ([14]; read-out: pTGI (converted)): 4.07 µM
- GI50 (MDA-MB-231 [15]; read-out: GI50): 1.63 µM
- CC50 (MDA-MB-231 [15]; [20]): > 100 µM
- TGI (MDA-MB-231 [15]; read-out: TGI): 4.76 µM
- GI50 (MDA-MB-231 [15]; read-out: pGI50 (converted)): 1.62 µM
- CC50 (MDA-MB-231 [15]; [21]): > 100 µM
- TGI (MDA-MB-231 [15]; read-out: pTGI (converted)): 4.79 µM
- growth at 0.1 µM [16]: 89%
- GI50 ([17]; read-out: GI50): 2.37 µM
- CC50 [17, 20]: > 100 µM
- TGI ([17]; read-out: TGI): 5.53 µM
- GI50 ([17]; read-out: pGI50 (converted)): 2.34 µM
- CC50 [17, 21]: > 100 µM
- TGI ([17]; read-out: pTGI (converted)): 5.5 µM
- growth at 10 µM (NCI-H460): -22%
- growth at 1 µM [18]: 92%
- growth at 10 µM [19]: 4%
- GI50 (MDA-MB-468; read-out: GI50): 2.92 µM
- CC50 (MDA-MB-468; [20]): > 100 µM
- TGI (MDA-MB-468; read-out: TGI): 7.65 µM
- GI50 (MDA-MB-468; read-out: pGI50 (converted)): 2.95 µM
- CC50 (MDA-MB-468; [21]): > 100 µM
- TGI (MDA-MB-468; read-out: pTGI (converted)): 7.59 µM

SMILES: c1ccc2[nH]c(-c3ccc(Nc4nc(N5CCCCC5)nc(N5CCOCC5)n4)cc3)nc2c1
- growth at 10 µM [1]: 13.7%
- growth at 100 µM [2]: -46%
- growth at 10 µM [3]: 33.8%
- growth at 10 µM [4]: -77.1%
- GI50 [5]: 2.37 µM
- TGI [5]: 6.5 µM
- CC50 [5]: > 100 µM
- GI50 (NCI/ADR-RES; read-out: GI50): 4.69 µM
- CC50 (NCI/ADR-RES; [20]): > 100 µM
- TGI (NCI/ADR-RES; read-out: TGI): 55.2 µM
- GI50 (NCI/ADR-RES; read-out: pGI50 (converted)): 4.68 µM
- CC50 (NCI/ADR-RES; [21]): > 100 µM
- TGI (NCI/ADR-RES; read-out: pTGI (converted)): 55 µM
- growth at 0.1 µM [6]: 86%
- growth at 1 µM (MDA-MB-231 [7]): 92%
- growth at 1 µM [8]: 89%
- growth at 0.01 µM [9]: 96%
- growth at 100 µM (K562): 1%
- growth at 10 µM (NCI-H226): 12%
- growth at 1 µM [10]: 100%
- growth at 0.1 µM [11]: 98%
- growth at 0.1 µM [12]: 91%
- growth at 10 µM [13]: -67%
- GI50 ([14]; read-out: GI50): 2.07 µM
- CC50 [14, 20]: 92.7 µM
- TGI ([14]; read-out: TGI): 5.2 µM
- GI50 ([14]; read-out: pGI50 (converted)): 2.09 µM
- CC50 [14, 21]: 93.3 µM
- TGI ([14]; read-out: pTGI (converted)): 5.25 µM
- GI50 (MDA-MB-231 [15]; read-out: GI50): 2.5 µM
- CC50 (MDA-MB-231 [15]; [20]): > 100 µM
- TGI (MDA-MB-231 [15]; read-out: TGI): 7.52 µM
- GI50 (MDA-MB-231 [15]; read-out: pGI50 (converted)): 2.51 µM
- CC50 (MDA-MB-231 [15]; [21]): > 100 µM
- TGI (MDA-MB-231 [15]; read-out: pTGI (converted)): 7.59 µM
- growth at 0.1 µM [16]: 86%
- GI50 ([17]; read-out: GI50): 2.37 µM
- CC50 [17, 20]: 26.9 µM
- TGI ([17]; read-out: TGI): 5.43 µM
- GI50 ([17]; read-out: pGI50 (converted)): 2.34 µM
- CC50 [17, 21]: 26.9 µM
- TGI ([17]; read-out: pTGI (converted)): 5.37 µM
- growth at 10 µM (NCI-H460): -26%
- growth at 1 µM [18]: 99%
- growth at 10 µM [19]: 9%
- GI50 (MDA-MB-468; read-out: GI50): 2.68 µM
- CC50 (MDA-MB-468; [20]): > 100 µM
- TGI (MDA-MB-468; read-out: TGI): 6.51 µM
- GI50 (MDA-MB-468; read-out: pGI50 (converted)): 2.69 µM
- CC50 (MDA-MB-468; [21]): > 100 µM
- TGI (MDA-MB-468; read-out: pTGI (converted)): 6.46 µM
